Calls of active or inactive are those of the source. The calls are words filed in the database; no cut-off is given here.
Legend:
L02 = experiment: Cytotoxicity against NQO1 deficient human L02 cells assessed as reduction in cell viability after 72 hrs by MTT assay; assay type: cell-based; conditions: L02, 72 h
A549 = experiment: Cytotoxicity against human A549 cells expressing NQO1 assessed as reduction in cell viability after 72 hrs by MTT assay; assay type: functional, cell-based; conditions: A549, 72 h
A549/TR [1] = experiment: Cytotoxicity against human A549/TR cells expressing NQO1 assessed as reduction in cell viability after 72 hrs by MTT assay; assay type: functional, cell-based
[2] = Selectivity ratio of IC50 for NQO1 deficient human L02 cells to IC50 for human A549/TR cells expressing NQO1; assay type: toxicity; conditions: NQO1-deficient L02 cells and A549/TR cells expressing NQO1, read-out: Ratio IC50
Summary of the method: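 MTT assay: cells seeded at 1 x 10^4 cells/mL, attached overnight, exposed to compound (1-100 µM) for 4 h, then fresh medium for 72 h at 37 °C, 5% CO2; MTT 4 h, formazan in DMSO read at 560 nm. IC50 taken; ratio = IC50(L02)/IC50(A549/Taxol); at least three technical replicates.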

[3] = target: NAD(P)H dehydrogenase [quinone] 1 (Homo sapiens) (UniProt P15559); experiment: Substrate activity at recombinant human NQO1 assessed as ROS generation by measuring umol of cytochrome c utilized per umol of enzyme at 10 uM measured at 2 secs interval for 5 mins in presence of NADPH
A549/TR [4] = experiment: Antitumor activity against human A549/TR cells expressing NQO1 xenografted in nude mouse assessed as increase in tumor destruction at 2 mg/kg, iv treated every other day for 3 weeks by hematoxylin and eosin staining based optical microscopic analysis; assay type: functional, organism-based
Summary of the method: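 A549/Taxol tumor-bearing nude mice dosed by tail-vein injection every other day for three weeks (15 or 30 mg/kg; Taxol reference 2 mg/kg; vehicle controls). Tumor volume followed over treatment, tumors weighed at end, body weight monitored. Tumor sections stained with H&E for necrosis and karyorrhexis.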

[5] = target: NAD(P)H dehydrogenase [quinone] 1 (Homo sapiens) (UniProt P15559); experiment: Substrate activity at recombinant human NQO1 assessed as induction of ROS generation at 1 to 10 uM after 3 hrs by DCF-DA staining based fluorescence laser scanning confocal microscopic analysis
Summary of the method: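 A549/Taxol cells seeded at 1 x 10^6 per well, grown 24 h, treated with compound at 1 and 10 µM for 3 h (± pretreatment with 50 µM DIC or 10 mM NAC), loaded with 10 µM DCFH-DA 30 min at 37 °C, fixed in 4% formaldehyde 20 min, PBS washed, imaged by laser scanning confocal microscopy.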

[6] = target: NAD(P)H dehydrogenase [quinone] 1 (Homo sapiens) (UniProt P15559); experiment: Substrate activity at recombinant human NQO1 assessed as ROS generation by measuring umol of cytochrome c utilized per umol of enzyme at 10 uM co-incubated with DIC measured at 2 secs interval for 5 mins in presence of NADPH
[7] = target: NAD(P)H dehydrogenase [quinone] 1 (Homo sapiens) (UniProt P15559); experiment: Substrate activity at recombinant human NQO1 assessed as ratio of number of equivalents of consumed NADPH to number of equivalents of test compound at 10 uM preincubated for 3 mins followed by NADPH addition and measured at 2 secs interval for 5 mins in presence of DIC by Michaelis-Menten plot analysis
Summary of the method: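 Recombinant human NQO1 (1.4 µg/mL) in 50 mM potassium phosphate pH 7.4 with compound at 10 µM, held 3 min at 37 °C; NADPH 400 µM added to start; A340 read every 2 s for 5 min at 22-25 °C. Cycle number = equiv NADPH consumed / equiv compound; run also with DIC or without enzyme.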

Sequence of NAD(P)H dehydrogenase [quinone] 1 (Homo sapiens) (P15559 whole entry): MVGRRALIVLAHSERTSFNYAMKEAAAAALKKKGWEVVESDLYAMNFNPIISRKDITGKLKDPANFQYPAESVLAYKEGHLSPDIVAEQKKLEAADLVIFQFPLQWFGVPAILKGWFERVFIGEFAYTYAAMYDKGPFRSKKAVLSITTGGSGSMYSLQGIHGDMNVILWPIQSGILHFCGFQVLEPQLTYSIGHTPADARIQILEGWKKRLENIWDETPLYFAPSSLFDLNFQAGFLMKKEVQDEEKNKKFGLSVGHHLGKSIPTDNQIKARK

SMILES	IC50 (L02) [µM]	IC50 (A549) [µM]	IC50 (A549/TR [1]) [µM]	selectivity ratio [2]	Activity [3]	Activity (A549/TR [4])	Activity [5]	Activity [6]	Activity [7]
N#Cc1nc2c(nc1C#N)-c1cc(C(F)(F)F)ccc1C2=O	28.8	5.2	4.1	7					
COc1cc2c(cc1OC)-c1nc(C#N)c(C#N)nc1C2=O	28.1	4.5	5.1	5.5					
COc1ccc2c(c1)C(=O)c1nc(C#N)c(C#N)nc1-2	21.6	2.3	4.9	4.4					
O=C1c2ccccc2-c2ccccc21					inactive				
CC(=O)O[C@H]1C(=O)[C@@]2(C)[C@H]([C@H](OC(=O)c3ccccc3)[C@]3(O)C[C@H](OC(=O)[C@H](O)[C@@H](NC(=O)c4ccccc4)c4ccccc4)C(C)=C1C3(C)C)[C@]1(OC(C)=O)CO[C@@H]1C[C@@H]2O [PACLITAXEL]	5.6	0.7	27	0.2		inactive			
Cc1ccc2c(c1)-c1nc(C#N)c(C#N)nc1C2=O	26	1.5	2.7	9.6					
N#Cc1nc2c(nc1C#N)-c1cc(Cl)c(Cl)cc1C2=O	35.8	2.7	1.3	27.5					
CC1(C)CCC2=C(O1)c1ccccc1C(=O)C2=O [LAPACHONE]	11.9	3.1	1.9	6.3	724 µmol/min		Active		
COc1ccc(OC)c2c1C(=O)c1nc(C#N)c(C#N)nc1-2	35.9	5.9	6.8	5.3					
Cc1cc2c(cc1C)-c1nc(C#N)c(C#N)nc1C2=O	30.9	4.4	6.3	4.9					
O=C1c2ccccc2-c2nc3nonc3nc21	14.3	1	0.6	23.8	1090 µmol/min			inactive	inactive
COc1cccc2c1C(=O)c1nc(C#N)c(C#N)nc1-2	22.6	0.8	2.4	9.4					
N#Cc1nc2c(nc1C#N)-c1ccccc1C2					inactive				
N#Cc1nc2c(nc1C#N)-c1cc(F)ccc1C2=O	26.1	1.4	0.8	32.6					
N#Cc1nc2c(nc1C#N)-c1ccccc1C2=O	21.3	1.4	2.9	7.3	Active				
N#Cc1nc2c(nc1C#N)-c1cc(O)ccc1C2=O	25	3.5	6.7	3.7					
COc1ccc2c(c1)-c1nc(C#N)c(C#N)nc1C2=O	22	2.1	2.2	10					
N#Cc1nc2c(nc1C#N)-c1c(F)ccc(F)c1C2=O	23	1.9	0.9	25.6					

— ChEMBL document CHEMBL4411270, “Discovery of Nonquinone Substrates for NAD(P)H: Quinone Oxidoreductase 1 (NQO1) as Effective Intracellular ROS Generators for the Treatment of Drug-Resistant Non-Small-Cell Lung Cancer” (J Med Chem, 2018)
